This is an account of results in ChEMBL document CHEMBL1287726, “Bisaryldiketene derivatives: A new class of selective ligands for c-myc G-quadruplex DNA” (Bioorg Med Chem, 2010).

Where “and” joins values, the source holds several entries; their conditions need not be identical. Equal entries are not always repeated. Calls of active or inactive are those of the source. The rule behind the calls is not given here.

Test [1] has as its system Nucleic Acid. Briefly: Binding affinity to F-c-kit1-T G-quadruplex DNA assessed as change in melting temperature at 1 uM by FRET assay (reference value: 54 degC). Format: nucleic-acid assay. The procedure, abridged: (§1)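 FRET melting of dual FAM/TAMRA-labelled oligonucleotide (0.2 μM), pre-annealed in K+ buffer (90 °C 5 min, slow cooling, 4 °C overnight), in 10 mM Tris-HCl pH 7.4, 60 mM KCl with ligand at 1 μM. Equilibrated 25 °C 5 min, then heated 1 °C/min to 95 °C; excitation 492 nm, emission 516 nm. ΔTm = Tm(DNA+ligand) − Tm(DNA).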

In test [2] the test system is c-myc G-quadruplex DNA F22T (human). Briefly: Binding affinity to human F22T G-quadruplex DNA assessed as change in melting temperature at 1 uM by FRET assay (reference value: 78 degC).
For test [3], the system named is Nucleic Acid. Briefly: Binding affinity to F-c-kit2-T G-quadruplex DNA assessed as change in melting temperature at 1 uM by FRET assay (reference value: 75 degC). Format: nucleic-acid assay. The procedure, abridged: as §1
Test [4] has as its system human telomeric G-quadruplex DNA F21T (human). Briefly: Binding affinity to F21T G-quadruplex DNA assessed as change in melting temperature at 1 uM by FRET assay (reference value: 60 degC).
Test [5] concerns Nucleic Acid. Briefly: Binding affinity to F22T G-quadruplex DNA assessed as decrease in melting temperature at 1 uM by FRET assay in presence of duplex DNA competitor ds26. Format: nucleic-acid assay. The procedure, abridged: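 Competitive FRET melting: 0.2 μM F22T premixed with excess duplex ds26 (3 μM or 10 μM), ligand at 1 μM, in 10 mM Tris-HCl pH 7.4, 60 mM KCl. Heated 1 °C/min from 25 °C to 95 °C; ex 492/em 516 nm; ΔTm determined.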

Test [6] concerns the target Nucleic Acid. Briefly: Binding affinity to single-strand Pu27 oligonucleotide assessed as formation of G-quadruplex complex after 3 mins by PCR stop assay. Format: nucleic-acid assay. The procedure, abridged:
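PCR stop assay: Pu27 with complementary Pu27rev (10 pmol each), 0.16 mM dNTP, 2.5 U Taq polymerase and ligand in 1× PCR buffer. Cycling 94 °C 3 min, then 35 cycles of 94 °C/58 °C/72 °C, 30 s each. Double-stranded product detected by electrophoresis; IC50 is the concentration inhibiting amplification by 50%.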

In test [7] the test system is Nucleic Acid. Briefly: Binding affinity to F10T hairpin duplex DNA assessed as change in melting temperature at 1 uM by FRET assay (reference value: 64 degC).
For test [8], the system named is Nucleic Acid. Briefly: Binding affinity to c-kit2 G-quadruplex DNA assessed as change in melting temperature by isothermal titration calorimetry. Format: nucleic-acid assay. The procedure, abridged: (§2)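 ITC at 25 °C: preannealed G-quadruplex (5 μM) in cell, ligand (400 μM) in syringe, both in 10 mM Tris-HCl pH 7.4, 150 mM KCl, degassed. Thirty 10 μL injections at 4 min intervals. Heats of ligand dilution into buffer subtracted before fitting the integrated thermograms for K, ΔH, ΔS.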

The test system of test [9] is Nucleic Acid. Briefly: Binding affinity to Pu27 G-quadruplex DNA assessed as change in melting temperature by isothermal titration calorimetry. Format: nucleic-acid assay. The procedure, abridged: as §2
In test [10] the test system is Nucleic Acid. Briefly: Selectivity ratio, K for F22T G-quadruplex DNA to K for c-kit1 G-quadruplex DNA. Format: nucleic-acid assay.
Test [11] has as its system Nucleic Acid. Briefly: Binding affinity to F22T G-quadruplex DNA assessed as change in melting temperature at 1 uM by FRET assay in presence of G-quadruplex DNA competitor c-kit1. Format: nucleic-acid assay. The procedure, abridged: (§3)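 Competitive FRET melting: 0.2 μM F22T with ligand at 1 μM, without or with 3 μM or 10 μM unlabelled G-quadruplex competitor (c-kit1, c-kit2 or HTG21), in 10 mM Tris-HCl pH 7.4, 60 mM KCl. Heated 1 °C/min from 25 °C to 95 °C; ex 492/em 516 nm; ΔTm determined.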

The subject of test [12] is Nucleic Acid. Briefly: Binding affinity to F22T G-quadruplex DNA assessed as change in melting temperature at 1 uM by FRET assay in presence of G-quadruplex DNA competitor c-kit2. Format: nucleic-acid assay. The procedure, abridged: as §3
Test [13] deals with Nucleic Acid. Briefly: Selectivity ratio, K for F22T G-quadruplex DNA to K for c-kit2 G-quadruplex DNA. Format: nucleic-acid assay.
Test [14] deals with Nucleic Acid. Briefly: Binding affinity to F22T G-quadruplex DNA assessed as decrease in melting temperature at 1 uM by FRET assay in presence of G-quadruplex DNA competitor HTG21. Format: nucleic-acid assay. The procedure, abridged:
as §3

For test [15], the system named is Nucleic Acid. Briefly: Selectivity ratio, K for F22T G-quadruplex DNA to K for human F21T G-quadruplex DNA. Format: nucleic-acid assay.
In test [16] the test system is Nucleic Acid. Briefly: Binding affinity to HTG21 G-quadruplex DNA assessed as change in melting temperature by isothermal titration calorimetry. Format: nucleic-acid assay. The procedure, abridged: as §2
For test [17], the system named is Nucleic Acid. Briefly: Binding affinity to c-kit1 G-quadruplex DNA assessed as change in melting temperature by isothermal titration calorimetry. Format: nucleic-acid assay. The procedure, abridged: as §2
On the technique in general: In ITC the heat of successive injections is recorded.

One may read the ΔTm as the change in melting temperature against a reference sample. For orientation: IC50 means the midpoint of a concentration-inhibition curve. Consider `O=C(/C=C/c1ccc2ncccc2c1)/C=C/c1ccc2ncccc2c1`, for which the ΔTm in test [1] was 10 °C; in test [2], 2 °C; in test [3], 5 °C; in test [4], 3 °C; in test [7], 0 °C. Moreover, in [5], the outcome was inactive. Besides, the 50% inhibitory concentration (IC50) in test [6] was over 20 µM.
With `C[n+]1cccc2cc(/C=C3\C[N+](C)(C)C/C(=C\c4ccc5c(ccc[n+]5C)c4)C3=O)ccc21`, the ΔTm in test [1] was 14 °C; in test [2] it was 7 °C; in test [3] it was 6 °C; in test [4], 7 °C; in test [7], 0 °C. In [5], the result was inactive. Moreover, the IC50 in test [6] amounted to 12.6 µM.
`CN1C/C(=C\c2ccc3ncccc3c2)C(=O)/C(=C/c2ccc3ncccc3c2)C1`: the ΔTm turned out to be 1 °C in [1]; 1 °C in [2]; 1 °C in test [3]; 4 °C in test [4]; 0 °C in test [7]. Also, the result in test [5] was inactive. For the same compound, the IC50 in test [6] was over 20 µM.
`O=C1/C(=C/c2ccc3ncccc3c2)CC/C1=C\c1ccc2ncccc2c1`: the ΔTm in test [1] is 1 °C; in [2] it was 2 °C; in test [3], 0 °C; in test [4] it was 0 °C; in [7], 0 °C. Further, the result in test [5] was inactive. Moreover, the IC50 in test [6] was over 20 µM.
As for `C[n+]1cccc2cc(/C=C3/CCC/C(=C/c4ccc5c(ccc[n+]5C)c4)C3=O)ccc21`, the thermal shift (ΔTm) in test [1] worked out at 17 °C; in test [2] it was 9 °C; in test [3], 12 °C; in test [4], 10 °C; in [7], 0 °C. Also, the result in test [5] was inactive. In test [6], the IC50 worked out at 1.1 µM.
In the case of `O=C1/C(=C\c2ccc3ncccc3c2)CCC/C1=C/c1ccc2ncccc2c1`, the ΔTm in test [1] was 1 °C; in [2] it was 2 °C; in test [3], 0 °C; in test [4] it was 0 °C; in [7] it was 0 °C. The result in test [5] was inactive. For the same compound, in test [6], the IC50 is over 20 µM.
In the case of `C[n+]1cccc2cc(/C=C3\CC/C(=C\c4ccc5c(ccc[n+]5C)c4)C3=O)ccc21`, the K in test [8] is 1.27 ×10⁵ /M; in [9], 8.05 ×10⁶ /M and 4.42 ×10⁴ /M; in test [16], 3.61 ×10⁴ /M; in test [17], 3.08 ×10⁵ /M. Moreover, the ΔTm in [1] was determined as 29 °C; in test [2], 17 °C; in test [3], 20 °C; in test [4] it was 23 °C; in [7], 1 °C. Further, the Selectivity ratio turned out to be 25 in test [10], 25 in test [13] and 200 in test [15]. Besides, the Activity in test [11] and in test [12] was 40% in each case. Also, the result in test [5] was inactive. For the same compound, in [14], the outcome was Active. Moreover, the IC50 in test [6] was 0.9 µM.
With `C[n+]1cccc2cc(/C=C/C(=O)/C=C/c3ccc4c(ccc[n+]4C)c3)ccc21`, the ΔTm in test [1] was found to be 24 °C; in [2] it was 13 °C; in test [3], 17 °C; in test [4] it was 17 °C; in test [7], 0 °C. Besides, the result in test [5] was inactive. The IC50 in test [6] was 0.7 µM.
